Measurements: ChEMBL document CHEMBL4257532, “Synthesis and antitumoral activity of novel analogues monastrol-fatty acids against glioma cells” (Medchemcomm, 2018)
Activity calls are given as the source filed them. No cut-off for these calls is given here.

How the values were obtained:
C6 [1] = assay: Potency index, ratio of monastrol-palmitic acid IC50 to compound IC50 for cytotoxicity against rat C6 cells; format: functional
C6 [2] = assay: Antiproliferative activity against rat C6 cells at 5 to 50 uM after 48 hrs by Neubauer chamber method; format: functional, cell-based
Summary of the method: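 C6 rat glioma cells (ATCC) grown in DMEM/10% FBS with penicillin/streptomycin and Fungizone at 37 °C, 5% CO2. Plated at 5 × 10^3 cells/well and treated 48 h with 5, 10, 25 or 50 μM, dissolved in DMSO. Vehicle control was 1% DMSO. Cells then trypsinized and aliquots counted in a Neubauer chamber. ANOVA with Tukey post-test versus control.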

C6 [3] = assay: Cytotoxicity against rat C6 cells assessed as reduction in cell viability at 5 uM after 48 hrs by MTT assay relative to control; format: functional
Summary of the method: (§1)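 C6 rat glioma cells in DMEM/10% FBS at 37 °C, 5% CO2. Seeded at 1 × 10^4 cells/well and exposed 48 h to 5–50 μM in DMSO, with a 1% DMSO vehicle control. MTT added at 0.5 mg/mL final for 60 min at 37 °C. Formazan dissolved in DMSO and read at 492 nm. Viability expressed as % of control. IC50 by linear regression of % inhibition against log concentration.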

C6 [4] = assay: Cytotoxicity against rat C6 cells assessed as reduction in cell viability after 48 hrs by MTT assay; format: functional, cell-based; details: for IC50: C6, 48 h; summary of the method: as §1
C6 [5] = assay: Cytotoxicity against rat C6 cells assessed as reduction in cell viability at 10 uM after 48 hrs by MTT assay; format: functional, cell-based; summary of the method: as §1

| SMILES | Ratio IC50 (C6 [1]) | Activity (C6 [2]) | Activity (C6 [3]) | Activity (C6 [4]) | IC50 (C6 [4]) | Activity (C6 [5]) |
| --- | --- | --- | --- | --- | --- | --- |
| CCCCCCCCCCCCCCCCCC1=C(C(=O)OC)C(c2cccc(O)c2)NC(=S)N1 (stereo not drawn) | 2.5 | Active | 50% | Dose-dependent effect | 6.85 µM |  |
| CCCCCCCCCCCCCCCC1=C(C(=O)OC)C(c2cccc(O)c2)NC(=S)N1 (stereo not drawn) | 2.5 | Active | 50% | Dose-dependent effect | 5.11 µM |  |
| CCCCCCCCCCCCCCCCCC1=C(C(=O)OC)C(c2cccc(O)c2)NC(=O)N1 (stereo not drawn) |  | Active | Active |  | 21.8 µM |  |
| CCOC(=O)C1=C(C)NC(=S)NC1c1cccc(O)c1 (stereo not drawn) [MONASTROL] |  | Active |  |  | 87.8 µM |  |
| CCCCCCCCCCCCCCCC1=C(C(=O)OC)C(c2cccc(O)c2)NC(=O)N1 (stereo not drawn) |  | Active | Active |  | 79.4 µM |  |
| CCCCCCCC/C=C\CCCCCCCC1=C(C(=O)OC)C(c2cccc(O)c2)NC(=O)N1 (stereo not drawn) |  | Active |  |  | 166 µM | Active |
| CCCCCCCC/C=C\CCCCCCCC1=C(C(=O)OC)C(c2cccc(O)c2)NC(=S)N1 (stereo not drawn) |  | Active |  |  | 38.4 µM |  |
